# Results reported in ChEMBL document CHEMBL3217512, “Indole/triazole conjugates are selective inhibitors and inducers of bacterial biofilms” (Medchemcomm, 2013).
# Assays:
# Staphylococcus aureus [1] = test: Antimicrobial activity against methicillin-resistant Staphylococcus aureus BAA 44 assessed as effect on planktonic growth at IC50 after 2 to 24 hrs; format: organism-based; conditions: in vivo
# Escherichia coli [2] = test: Antimicrobial activity against Escherichia coli K-12 ER2718 assessed as effect on planktonic growth at PC25 after 2 to 24 hrs; format: organism-based
# Staphylococcus aureus [3] = test: Antimicrobial activity against Staphylococcus aureus 29213 assessed as effect on planktonic growth at IC50 after 2 to 24 hrs; format: organism-based; conditions: in vivo
# Escherichia coli [4] = test: Antimicrobial activity against Escherichia coli K-12 ER2718 assessed as effect on planktonic growth at PC25 after 2 to 24 hrs by colony count method; format: organism-based
# Staphylococcus aureus [5] = test: Antimicrobial activity against methicillin-resistant Staphylococcus aureus BAA 44 assessed as effect on planktonic growth at IC50 after 2 to 24 hrs by colony count method; format: organism-based; conditions: in vivo
# Escherichia coli [6] = test: Induction of biofilm formation in Escherichia coli K-12 ER2718 assessed as concentration required for 75% promotion of biofilm formation after 24 hrs by crystal violet staining-based assay; format: functional
# Summary of the method: (§1)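 For strong inducers of E. coli biofilm, dose-response curves were run in the static crystal violet assay. PC25, PC50 and PC75 are the concentrations promoting biofilm formation by 25%, 50% and 75%.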
# Acinetobacter baumannii [7] = test: Antimicrobial activity against Acinetobacter baumannii 19606 assessed as effect on planktonic growth at IC50 after 2 to 24 hrs; set-up: species or system ATCC 19606
# Staphylococcus aureus [8] = test: Inhibition of biofilm formation in Staphylococcus aureus 29213 after 24 hrs by crystal violet staining-based assay; format: functional, organism-based; conditions: Staphylococcus aureus, 29213, 24 h
# Summary of the method: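 Compounds active in the 150 μM screen were taken into dose-response studies under static conditions with a crystal violet read-out. IC50 is the concentration that inhibits 50% of biofilm growth relative to an untreated control.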
# Escherichia coli [9] = test: Antimicrobial activity against Escherichia coli K-12 ER2718 assessed as effect on planktonic growth at IC50 after 2 to 24 hrs by colony count method; format: organism-based
# Acinetobacter baumannii [10] = test: Inhibition of biofilm formation in Acinetobacter baumannii 19606 at 150 uM after 24 hrs by crystal violet staining-based assay relative to control; format: functional; conditions: ATCC 19606 = CIP 70.34 = JCM 6841, 24 h
# Escherichia coli [11] = test: Antimicrobial activity against Escherichia coli K-12 ER2718 assessed as effect on planktonic growth at PC50 after 2 to 24 hrs; format: organism-based
# Escherichia coli [12] = test: Induction of biofilm formation in Escherichia coli K-12 ER2718 assessed as concentration required for 25% promotion of biofilm formation after 24 hrs by crystal violet staining-based assay; format: functional; summary of the method: as §1
# Escherichia coli [13] = test: Induction of biofilm formation in Escherichia coli K-12 ER2718 at 50 uM after 24 hrs by crystal violet staining-based assay relative to control; format: functional
# Summary of the method: (§2)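 Static biofilm assay with compounds at 50 μM and crystal violet read-out, relative to an untreated control. Compounds increasing biofilm by less than 50% were called inducers, and by more than 50% strong inducers.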
# Escherichia coli [14] = test: Antimicrobial activity against Escherichia coli K-12 ER2718 assessed as effect on planktonic growth at PC75 after 2 to 24 hrs; format: organism-based; conditions: in vivo
# Staphylococcus aureus [15] = test: Antimicrobial activity against Staphylococcus aureus 29213 assessed as effect on planktonic growth at IC50 after 2 to 24 hrs by colony count method; format: organism-based; conditions: in vivo
# Escherichia coli [16] = test: Antimicrobial activity against Escherichia coli K-12 ER2718 assessed as effect on planktonic growth at PC75 after 2 to 24 hrs by colony count method; format: organism-based; conditions: in vivo
# Escherichia coli [17] = test: Induction of biofilm formation in Escherichia coli K-12 ER2718 assessed as concentration required for 50% promotion of biofilm formation after 24 hrs by crystal violet staining-based assay; format: functional; summary of the method: as §1
# Acinetobacter baumannii [18] = test: Antimicrobial activity against Acinetobacter baumannii 19606 assessed as effect on planktonic growth at IC50 after 2 to 24 hrs by colony count method; set-up: species or system ATCC 19606
# Escherichia coli [19] = test: Antimicrobial activity against Escherichia coli K-12 ER2718 assessed as effect on planktonic growth at PC50 after 2 to 24 hrs by colony count method; format: organism-based; conditions: in vivo
# Escherichia coli [20] = test: Antimicrobial activity against Escherichia coli K-12 ER2718 assessed as effect on planktonic growth at IC50 after 2 to 24 hrs; format: organism-based
# Staphylococcus aureus [21] = test: Inhibition of biofilm formation in methicillin-resistant Staphylococcus aureus BAA 44 at 150 uM after 24 hrs by crystal violet staining-based assay relative to control; format: functional; conditions: BAA 44, 24 h
# Summary of the method: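 Static biofilm development in MRSA, read out by crystal violet staining against an untreated control. Initial screen at 150 μM. Inhibitors then went to dose-response, with IC50 taken as the concentration giving 50% inhibition of biofilm growth. Induction was judged at 50 μM: under 50% induction counted as "inducer", over 50% as "strong inducer".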
# Escherichia coli [22] = test: Antimicrobial activity against Escherichia coli K-12 ER2718 assessed as effect on planktonic growth at 50 uM after 2 to 24 hrs; format: organism-based
# Summary of the method: (§3)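 Growth curve analysis of planktonic bacteria with each biofilm inducer at 50 μM, used to assess toxicity.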
# Staphylococcus aureus [23] = test: Induction of biofilm formation in Staphylococcus aureus 29213 at 50 uM after 24 hrs by crystal violet staining-based assay relative to control; format: functional; summary of the method: as §2
# Staphylococcus aureus [24] = test: Antimicrobial activity against Staphylococcus aureus 29213 assessed as effect on planktonic growth at PC50 after 2 to 24 hrs; format: organism-based; conditions: in vivo
# Staphylococcus aureus [25] = test: Antimicrobial activity against Staphylococcus aureus 29213 assessed as effect on planktonic growth at PC25 after 2 to 24 hrs by colony count method; format: organism-based; conditions: in vivo
# Escherichia coli [26] = test: Inhibition of biofilm formation in Escherichia coli K-12 ER2718 at 150 uM after 24 hrs by crystal violet staining-based assay relative to control; format: functional; conditions: K-12 ER2718, 24 h
# Staphylococcus aureus [27] = test: Antimicrobial activity against Staphylococcus aureus 29213 assessed as effect on planktonic growth at PC50 after 2 to 24 hrs by colony count method; format: organism-based; conditions: in vivo
# Staphylococcus aureus [28] = test: Antimicrobial activity against Staphylococcus aureus 29213 assessed as effect on planktonic growth at PC25 after 2 to 24 hrs; format: organism-based; conditions: in vivo
# Staphylococcus aureus [29] = test: Antimicrobial activity against Staphylococcus aureus 29213 assessed as effect on planktonic growth at PC75 after 2 to 24 hrs; format: organism-based; conditions: in vivo
# Staphylococcus aureus [30] = test: Antimicrobial activity against Staphylococcus aureus 29213 assessed as effect on planktonic growth at 50 uM after 2 to 24 hrs; format: organism-based; summary of the method: as §3
# Staphylococcus aureus [31] = test: Antimicrobial activity against Staphylococcus aureus 29213 assessed as effect on planktonic growth at PC75 after 2 to 24 hrs by colony count method; format: organism-based; conditions: in vivo
# Acinetobacter baumannii [32] = test: Antimicrobial activity against Acinetobacter baumannii 19606 assessed as effect on planktonic growth at PC25 after 2 to 24 hrs; set-up: species or system ATCC 19606
# Acinetobacter baumannii [33] = test: Antimicrobial activity against Acinetobacter baumannii 19606 assessed as effect on planktonic growth at PC25 after 2 to 24 hrs by colony count method; set-up: species or system ATCC 19606
# Acinetobacter baumannii [34] = test: Antimicrobial activity against Acinetobacter baumannii 19606 assessed as effect on planktonic growth at 50 uM after 2 to 24 hrs; set-up: species or system ATCC 19606; summary of the method: as §3
# Acinetobacter baumannii [35] = test: Induction of biofilm formation in Acinetobacter baumannii 19606 at 50 uM after 24 hrs by crystal violet staining-based assay relative to control; format: functional, ATCC 19606 = CIP 70.34 = JCM 6841; summary of the method: as §2
# Acinetobacter baumannii [36] = test: Antimicrobial activity against Acinetobacter baumannii 19606 assessed as effect on planktonic growth at PC75 after 2 to 24 hrs by colony count method; set-up: species or system ATCC 19606
# Acinetobacter baumannii [37] = test: Antimicrobial activity against Acinetobacter baumannii 19606 assessed as effect on planktonic growth at PC50 after 2 to 24 hrs by colony count method; set-up: species or system ATCC 19606
# Acinetobacter baumannii [38] = test: Antimicrobial activity against Acinetobacter baumannii 19606 assessed as effect on planktonic growth at PC75 after 2 to 24 hrs; set-up: species or system ATCC 19606
# Acinetobacter baumannii [39] = test: Antimicrobial activity against Acinetobacter baumannii 19606 assessed as effect on planktonic growth at PC50 after 2 to 24 hrs; set-up: species or system ATCC 19606
# Staphylococcus aureus [40] = test: Inhibition of biofilm formation in Staphylococcus aureus 29213 at 150 uM after 24 hrs by crystal violet staining-based assay relative to control; format: functional; conditions: Staphylococcus aureus, 29213, 24 h
Compound,Activity (Staphylococcus aureus [1]),Activity (Escherichia coli [2]),Activity (Staphylococcus aureus [3]),Activity (Escherichia coli [4]),Activity (Staphylococcus aureus [5]),Activity (Escherichia coli [6]) [µM],Activity (Acinetobacter baumannii [7]),Activity (Escherichia coli [9]),inhibition at 150 µM (Acinetobacter baumannii [10]) [%],Activity (Escherichia coli [11]),Activity (Escherichia coli [13]) [%],Activity (Escherichia coli [14]),Activity (Staphylococcus aureus [15]),Activity (Escherichia coli [16]),Activity (Acinetobacter baumannii [18]),Activity (Escherichia coli [19]),Activity (Escherichia coli [20]),inhibition at 150 µM (Staphylococcus aureus [21]) [%],Activity (Escherichia coli [22]),inhibition at 150 µM (Escherichia coli [26]) [%],also measured
CCCCCc1ccc(C(=O)NCCn2cc(Cc3c[nH]c4ccccc34)nn2)cc1,Non-toxic,Non-toxic,Non-toxic,Non-toxic,Non-toxic,111.6,Non-toxic,Non-toxic,< 5,Non-toxic,>50,Non-toxic,Non-toxic,Non-toxic,Non-toxic,Non-toxic,Non-toxic,< 5,Non-toxic,–,IC50 (Staphylococcus aureus [8]): 44.4 µM; Activity (Escherichia coli [12]): 48.3 µM; Activity (Escherichia coli [17]): 74.8 µM
O=C(NCCn1cc(Cc2c[nH]c3ccccc23)nn1)c1ccccc1F,Non-toxic,–,Non-toxic,–,Non-toxic,–,Non-toxic,Non-toxic,15,–,–,–,Non-toxic,–,Non-toxic,–,Non-toxic,35,–,< 5,Activity (Staphylococcus aureus [23]): <50%; Activity (Staphylococcus aureus [24]): Non-toxic; Activity (Staphylococcus aureus [25]): Non-toxic; Activity (Staphylococcus aureus [27]): Non-toxic; Activity (Staphylococcus aureus [28]): Non-toxic; Activity (Staphylococcus aureus [29]): Non-toxic; Activity (Staphylococcus aureus [30]): Non-toxic; Activity (Staphylococcus aureus [31]): Non-toxic
O=C(Cn1cc(Cc2csc3ccccc23)nn1)Nc1ccccc1,Non-toxic,Non-toxic,Non-toxic,Non-toxic,Non-toxic,–,Non-toxic,Non-toxic,–,Non-toxic,<50,Non-toxic,Non-toxic,Non-toxic,Non-toxic,Non-toxic,Non-toxic,20,Non-toxic,–,Activity (Acinetobacter baumannii [32]): Non-toxic; Activity (Acinetobacter baumannii [33]): Non-toxic; Activity (Acinetobacter baumannii [34]): Non-toxic; IC50 (Staphylococcus aureus [8]): 215 µM; Activity (Acinetobacter baumannii [35]): <50%; Activity (Acinetobacter baumannii [36]): Non-toxic; Activity (Acinetobacter baumannii [37]): Non-toxic; Activity (Acinetobacter baumannii [38]): Non-toxic; Activity (Acinetobacter baumannii [39]): Non-toxic
O=C(NCCn1cc(Cc2csc3ccccc23)nn1)c1ccccc1F,Non-toxic,–,Non-toxic,–,Non-toxic,–,Non-toxic,Non-toxic,< 5,–,–,–,Non-toxic,–,Non-toxic,–,Non-toxic,< 5,–,< 5,Activity (Staphylococcus aureus [23]): >50%; Activity (Staphylococcus aureus [24]): Non-toxic; Activity (Staphylococcus aureus [25]): Non-toxic; Activity (Staphylococcus aureus [27]): Non-toxic; Activity (Staphylococcus aureus [28]): Non-toxic; Activity (Staphylococcus aureus [29]): Non-toxic; Activity (Staphylococcus aureus [30]): Non-toxic; Activity (Staphylococcus aureus [31]): Non-toxic
CCCCCc1ccc(C(=O)NCCn2cc(Cc3csc4ccccc34)nn2)cc1,Non-toxic,Non-toxic,Non-toxic,Non-toxic,Non-toxic,151.9,Non-toxic,Non-toxic,< 5,Non-toxic,>50,Non-toxic,Non-toxic,Non-toxic,Non-toxic,Non-toxic,Non-toxic,< 5,Non-toxic,–,Activity (Escherichia coli [12]): 26.7 µM; Activity (Escherichia coli [17]): 99.8 µM; inhibition at 150 µM (Staphylococcus aureus [40]): < 5%
CCCCCCCc1ccc(C(=O)NCCn2cc(Cc3c[nH]c4ccccc34)nn2)cc1,Non-toxic,Non-toxic,Non-toxic,Non-toxic,Non-toxic,119.7,Non-toxic,Non-toxic,30,Non-toxic,>50,Non-toxic,Non-toxic,Non-toxic,Non-toxic,Non-toxic,Non-toxic,< 5,Non-toxic,–,IC50 (Staphylococcus aureus [8]): 175 µM; Activity (Escherichia coli [12]): 50.5 µM; Activity (Escherichia coli [17]): 80.7 µM
COc1ccc(CNC(=O)Cn2cc(Cc3c[nH]c4ccccc34)nn2)cc1,Non-toxic,–,Non-toxic,–,Non-toxic,–,Non-toxic,Non-toxic,20,–,–,–,Non-toxic,–,Non-toxic,–,Non-toxic,< 5,–,< 5,inhibition at 150 µM (Staphylococcus aureus [40]): < 5%
CCCCCCNC(=O)Cn1cc(Cc2csc3ccccc23)nn1,Non-toxic,–,Non-toxic,–,Non-toxic,–,Non-toxic,Non-toxic,20,–,–,–,Non-toxic,–,Non-toxic,–,Non-toxic,< 5,–,< 5,inhibition at 150 µM (Staphylococcus aureus [40]): < 5%
